MDM2 E3 inh = Mdm2 E3 ligase (human) inhibition. signal enhancement, % at 5 µM. 210,000 compounds, 0.11% hits. AID 1230. Q00987. cell-based MDM2 ubiquitination luciferase reporter, 2 h; 0 = plate control, 100 = twice control, blank-subtracted;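 active = signal enhancement of 30% or more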;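 also: luminescence tracks abundance of the self-degrading MDM2-luciferase fusion protein; higher signal means inhibition of MDM2 E3 ligase activity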
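system = mammalian cells stably expressing self-ubiquitinating, self-degrading MDM2 E3–luciferase fusion | quantity = 2000 cells per well seeded | incubation = 4 h cell settling then 2 h compound exposure, 37 °C | signal = SteadyLite luminescence, 15 min reagent step | benchmarks = plate control and blank wells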
Dynein cargo inh = dynein cargo transport inhibition; 3617.4 mouse cells, GR-EGFP nuclear translocation imaging; test concentration mostly 20 µM; stimulated with dexamethasone, 1 µM; stronger effect = lower value; z-score, hits read low; 220,000 compounds, 0.47% hits;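 active = plate z-score of nuclear minus cytoplasmic receptor signal below a set negative limit, without overly bright fluorescence or cell loss, cut at about -3.5 in these data, passing the limit was not always enough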;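 also: z-score of nuclear minus cytoplasmic ring GR-EGFP intensity difference per well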
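Buffer or medium: tetracycline-free induction medium containing charcoal-stripped FBS / Reagent: dexamethasone agonist, 1.0 µM final, for 30 min / Technique: automated 10x imaging of fixed Hoechst-stained cells / Times: induction 48 h, compound 1 h, agonist 30 min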
TNF necrop inh = inhibitors of TNF-alpha induced necroptosis in Jurkat FADD-/- cells; Jurkat FADD-/- TNF necroptosis rescue, ATP luminescence, 24 h; 0 = TNF only, 100 = no-TNF cells; activation (protection from cell death), % at 10 µM; 220,000 compounds, 0.068% hits; AID 463075;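 active = activation, meaning protection from cell death, of at least 50% relative to plate controls; inactive = activation below 50%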;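 also: necroptosis triggered by 40 ng/mL TNF-alpha added together with compound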
L929 necroptosis = L929 zVAD cell death inhibition; L929 zVAD necroptosis rescue, ATP luminescence, 24 h; with zVAD 60 µM; viability rescue, % at 10 µM; 220,000 compounds, 0.38% hits;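 active = activation, scaled between plate controls, above about 75%, limit read from the data; inactive = activation under that limit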;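 also: 0% = zVAD with DMSO and 100% = DMSO alone without zVAD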
Beta2AR agonist = human beta-2 adrenergic receptor agonism by FAP; P07550; Am2.2-beta2AR cells, FAP receptor internalization, flow cytometry; response, % (test concentration not listed); 340,000 compounds, 0.43% hits; AID 504454;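 active = response above a set limit, near 3 SD of response in nonfluorescent compounds, cut at about 42% in these data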
Target sequence (P07550 whole entry, looked up): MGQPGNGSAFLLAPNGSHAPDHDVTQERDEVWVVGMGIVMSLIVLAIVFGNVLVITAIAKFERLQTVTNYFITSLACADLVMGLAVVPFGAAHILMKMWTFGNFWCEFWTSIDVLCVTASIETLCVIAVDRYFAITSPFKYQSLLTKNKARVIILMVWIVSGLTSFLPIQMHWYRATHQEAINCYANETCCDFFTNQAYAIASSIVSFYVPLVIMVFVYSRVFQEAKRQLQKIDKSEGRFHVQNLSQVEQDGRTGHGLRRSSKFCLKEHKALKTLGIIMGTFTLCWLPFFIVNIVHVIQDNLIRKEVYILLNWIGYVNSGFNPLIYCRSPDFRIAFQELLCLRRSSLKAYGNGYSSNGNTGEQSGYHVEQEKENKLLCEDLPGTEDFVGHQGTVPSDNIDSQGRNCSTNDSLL
zVAD necrop conf = confirmed blocker of zVAD induced death in L929 cells; shares compounds with L929 necroptosis; L929 zVAD-induced necroptosis rescue, ATP luminescence, 24 h; activation (protection from necroptosis), % at 10 µM; 760 compounds, 16% hits; AID 463117;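 active = mean protection from necroptosis of at least 50% over duplicate tests; inactive = mean protection below 50%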;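 also: 0% = cells with zVAD alone and 100% = vehicle cells without zVAD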
Dynein confirm = dynein cargo transport inhibition, confirmation; shares compounds with Dynein cargo inh; 3617.4 GR-EGFP nuclear translocation imaging, dexamethasone-induced; calls only at 20 µM; 1,000 compounds, 69% hits;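 active = inhibition of receptor movement into the nucleus at or above a set limit in both runs, with normal cell brightness and cell count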;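 also: dexamethasone at 1 µM final in well for 30 min; nuclear minus cytoplasmic GR-EGFP mean intensity difference in channel 2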
An asterisk follows results filed as active; i = inactive; · = not tested or not shown; + = active, no number. Only some compounds are listed: those with a hit (about 0.97% of all), similar ones and a draw of the others.

SMILES | MDM2 E3 inh | Dynein cargo inh | TNF necrop inh | L929 necroptosis | Beta2AR agonist | zVAD necrop conf | others
COc1ccc(-c2oc(=O)c3cc(OC)c(OC)cc3c2-c2ccc3c(c2)OCO3)cc1 | · | · | · | · | -4 | ·
O=S(=O)(Nc1cccc(S(=O)(=O)N2CCCC2)c1)c1ccc(Cl)cc1 | · | · | · | · | 1 | ·
COc1ccccc1C(=O)NCc1nnc(SCC(=O)Nc2nccs2)n1C | · | · | · | · | 0 | ·
COc1ccc(S(=O)(=O)NCCC(=O)NC2CCCCCCC2)cc1 | -8 | 0.87 | 0 | 81* | -3 | 21
COC(=O)c1c(C)[nH]c(O)c1C=Nc1ccc(Oc2ccccc2)cc1 | -70 | -0.14 | -1 | 2 | 12 | ·
O=c1/c(=C\c2ccc(F)cc2)sc2n1CCCN=2 | -3 | -1.4 | -1 | 76* | -17 | 0
N#C/C(=C(/O)COC(=O)CCc1ccc(S(=O)(=O)N2CCOCC2)cc1)c1nc2ccccc2[nH]1 | · | -1.1 | 9 | 78* | -2 | 13
Cc1ccc(-c2nnc(CSc3nnc(COc4ccccc4)n3-c3ccccc3)o2)cc1 | -19 | -0.64 | -6 | 0 | -12 | ·
COc1cccc(/C=C2\N=C3CCCCCN3C2=O)c1 | -4 | 0.29 | 1 | 0 | 2 | ·
CN(C)c1ccc(/C=C2\CCC/C(=C\c3ccccc3)C2=O)cc1 | -2 | -6.3 | 0 | 1 | -10 | · | Dynein confirm=i
Fc1cccc(/C=N/Nc2ccccn2)c1 | -12 | 0.22 | 20 | 76* | -5 | 1
COc1ccccc1-c1nn(-c2ccccc2)cc1C(=O)NC1CC1 | · | · | · | · | -10 | ·
CN(C)C(=O)c1ccc(-c2nnc(NCc3ccccc3)c3ccccc23)cc1 | 1 | 0.0023 | 2 | 75* | -16 | 36
CC(C)C(=O)N[C@H]1CCC2C3CC=C4C[C@@H](O)CC[C@]4(C)C3CC[C@@]21C (stereo partly specified) | · | · | · | · | -5 | ·
O=C(Nc1nccs1)c1ccc(-c2ccc(F)cc2)o1 | -1 | -0.25 | 5 | 83* | -13 | 1
COc1ccc(CC(=O)Nc2ccc(-c3cn4cccc(C)c4n3)cc2)cc1OC | -5 | -0.085 | -2 | -1 | -3 | ·
Oc1ccccc1N=Cc1ccc[nH]1 | -11 | 0.57 | 8 | 97* | 4 | 7
CCC(=O)n1nc(-c2cccnc2)nc1NCc1ccccc1 | -18 | -0.17 | 2 | 79* | -4 | 8
O=C(OCn1ncc(Br)c(Br)c1=O)c1ccc(F)cc1 | 16 | -5.1* | -24 | 113* | 78* | 136* | Dynein confirm=+
COC(=O)c1c(C)[nH]c(O)c1C=Nc1ccc(C(C)C)cc1 | -6 | -0.66 | -1 | 82* | -2 | 4
Cc1cc(C(=O)NC(C)c2ccccc2)c2cc(F)ccc2n1 (stereo unspecified) | 0 | 0.7 | 1 | 2 | 1 | ·
CCOc1ccc(/C=N/Nc2ccccn2)cc1OC | -16 | 0.011 | 23 | 80* | 2 | 4
CCOC(=O)Cn1cnc2c(nnn2Cc2ccc(Cl)cc2)c1=O | -10 | -0.87 | -4 | 1 | 5 | ·
Cc1ccc(S(=O)(=O)CC(CN2CCOCC2)N2CCOCC2)cc1 (stereo unspecified) | -7 | -0.0035 | 0 | 0 | -9 | ·
COc1ccc(COC(=O)C2CCN(S(=O)(=O)c3ccc(Cl)cc3)CC2)cc1 | · | · | · | · | 2 | ·
SMILES | MDM2 E3 inh | Dynein cargo inh | TNF necrop inh | L929 necroptosis | Beta2AR agonist | zVAD necrop conf | others
C=C1C(=O)[C@@]23[C@H](O)C[C@@H]4C(C)(C)CC[C@H](O)[C@@]4(C)[C@@H]2CC[C@@H]1[C@H]3O | · | -5.5* | -27 | 121* | 46* | 78* | Dynein confirm=+
O=c1oc2ccccc2nc1/C=C(\O)c1ccccc1 | -5 | -0.46 | 23 | 68 | 3 | ·
C(=N\Nc1nc(-c2ccccc2)cs1)/c1cccnc1 | 7 | -0.71 | -8 | 5 | -14 | ·
COc1cccc(OC)c1/C(O)=C(\C#N)c1nc2ccccc2[nH]1 | 3 | 1.3 | -3 | 0 | 4 | ·
C/C(CC(=O)NC(C)C)=N\NC(=O)C(c1ccccc1)c1ccccc1 | -5 | 0.29 | 30 | 82* | 6 | 40
COc1ccc(-c2cc(=O)c3cc(O)ccc3o2)cc1 | -12 | 2.2 | -2 | 76* | -2 | 30
CCCOc1ccc(/C=N/Nc2ccccn2)cc1OC | -19 | 1.8 | 10 | 60 | 5 | ·
CC(=O)Nc1ccc(NC(=O)Nc2ccc(C)c(C)c2)cc1 | -11 | 0.78 | -3 | 80* | 9 | 1
CN(CCOC(=O)/C=C/c1ccccc1)C(C)(C)C | 2 | 0.57 | 2 | 1 | -3 | ·
COc1ccc(Nc2ccccc2N)cc1 | -3 | -5.1* | -9 | 92* | 5 | 24 | Dynein confirm=i
Cc1noc(NS(=O)(=O)c2ccc(NC(=O)CC34CC5CC(CC(Br)(C5)C3)C4)cc2)c1C | 22 | 0.3 | -1 | 0 | 5 | ·
CN=C1S/C(=C\c2cc(C)n(-c3ccccc3F)c2C)C(=O)N1C | -15 | 0.71 | -13 | 78* | 1 | 6
Fc1cccc(Cl)c1/C=N/Nc1ccccn1 | -2 | -0.54 | 16 | 83* | 1 | 1
ClC1=C(Cl)C(Cl)=C(Cl)C1=C/C=C/c1ccccc1 | 26 | -4.1* | -29 | 112* | 9 | 3 | Dynein confirm=i
COc1ccc2nc(NC(=O)CN3CCN(C)CC3)sc2c1 | -10 | -0.48 | -1 | 92* | -3 | 37
CCN1C(=O)/C(=C/c2ccc(C)s2)NC1=S | -10 | -0.92 | 49 | 98* | -2 | 94*
CC(=O)c1cnc(Nc2ccc(C)cc2)s1 | -13 | -0.67 | 14 | 84* | 4 | 3
CC(C)c1ccc(NC(=O)c2sccc2-n2cccc2)cc1 | -7 | -0.16 | 3 | 84* | 10 | 25
O=C(NCC(O)c1ccccc1)c1ccccc1 (stereo unspecified) | -17 | -0.48 | 3 | 1 | 5 | ·
O=C(Oc1ccc(-c2cnc3ccccc3n2)cc1)c1ccc(Br)o1 | -32 | 0.19 | 0 | 85* | -13 | 6
CCn1c(=O)c(-c2nc3ccccc3[nH]2)c(O)c2ccccc21 | -7 | 0.3 | -1 | 80* | · | 1
C=CSc1sc(Cl)c(N2CCOCC2)c1[N+](=O)[O-] | -12 | -3 | -5 | 0 | -207 | ·
COc1ccccc1NC(=O)c1ccc(-c2nn(C)c(=O)c3ccccc23)cc1 | 1 | -0.53 | 0 | 78* | 4 | 0
CC(C)(C)NC(=O)Cn1nnc(-c2ccc(Cl)cc2)n1 | -4 | -0.65 | 0 | 84* | -5 | 2
COc1cc2c(c(OC)c1O)C(=O)CO2 | -3 | 0.35 | -1 | -1 | -1 | ·
